Measured values taken from PubChem BioAssay.
The source made the active and inactive calls.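 Rule for the calls, unless noted: active = viability at or below 30% in both replicate assays; inconclusive = viability at or below 30% in just one of the two assays; inactive = the rest.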

Key:
[1] = SK-BR-3 cell growth inhibitors, pilot screen, 24 h, human (AID 572;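 active = viability at or below 10% of carrier control in both of two separate runs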;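 note: compound exposure lasted between 18 and 24 h rather than exactly 24 h; 100% = carrier-treated control wells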); settings: SK-BR-3 viability, CellTiter-Glo luminescence, at 10 µM, stronger effect = lower value
[2] = HUVEC growth inhibition – cell-based, human, primary screen (AID 575); settings: HUVEC proliferation, CellTiter-Glo luminescence, 72 h; at 10 µM; stronger effect = lower value;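 note: 100% = median of untreated cell wells with 0.1% DMSO on each plate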
Outline: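 System: primary human umbilical vein endothelial cells; Quantity: 1250 endothelial cells in each well; Buffer or medium: supplemented EBM, 2% fetal bovine serum; Doses: one dose, 10 µM final, 0.1% DMSO; Incubation: 72 h compound incubation; Technique: ATP-based CellTiter-Glo luminescent read; Evaluation: percent of median DMSO-control luminescence; Controls: vehicle and MePR control wells.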

[3] = growth inhibitors of H69AR lung tumor, primary screen, human, duplicate replicates (AID 580;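 active = viability at or under a set limit in both replicates, limit being median viability minus 3 SD, cut at about 48% in these data, passing the limit was not always enough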;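 note: 100% = mean luminescence of untreated wells and 0% = no signal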); settings: H69AR lung tumor cells viability, ATP luminescence, 72 h; at 10 µM; stronger effect = lower value
[4] = reversal of MRP1-mediated doxorubicin resistance, pilot screen, H69AR cells, doxorubicin co-treatment (AID 601;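 active = viability loss from added drug above about 55%, and viability with drug at most 40%, in both replicates, limit read from the data, passing the limit was not always enough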); settings: CellTiter-Glo, 72 h, at 10 µM; for differential viability (reversal): stronger effect = higher value
[5] = 384-well plate pilot, post-Golgi transport modulator project, inhibition of yeast transport mutant growth (AID 636; in the data active = inhibition above about 31%); settings: absorbance 615 nm, about 18 h, stronger effect = higher value
[6] = growth suppression of yeast trafficking mutant, preliminary HTS, modulators of trafficking downstream of Golgi apparatus project, 1536-format plate, OD 615 nm (AID 637; in the data active = inhibition above about 30%); settings: yeast transport mutant growth, absorbance 615 nm, 18 h; stronger effect = higher value
[7] = H69AR cells + 2 uM doxorubicin, measured here: viability with 2 uM doxorubicin, stronger effect = lower value
[8] = H69AR cells, compound alone cytotoxicity

Row | SMILES | viability [1] | viability [2] | viability [3] | differential viability (reversal) ([4]; H69AR cells + 2 uM doxorubicin) | viability [4, 7] | viability [4, 8] | inhibition [5] | inhibition [6]
1 | CCc1nnc(NC(=O)CSc2nnc(-c3ccccc3OC)n2-c2ccccc2)s1 | 77% (inactive) | 108% (inactive) | 85.2% (inactive) | -1.85% (inactive) | 87% | 85.2% | -1.73% (inactive) | -1.45% (inactive)
2 | Cc1nc2sccn2c(=O)c1CCN1CCC(=C(c2ccccc2)c2ccc(F)cc2)CC1 | 160% (inactive) | 3.02% (active) | 81.9% (inactive) | -12.5% (inactive) | 94.5% | 81.9% | -0.13% (inactive) | 24.5% (inactive)
3 | COc1cc2[nH]c3c(=O)n(CCN(C(C)C)C(C)C)cnc3c2cc1OC | 95% (inactive) | 99.1% (inactive) | 83.5% (inactive) | -0.365% (inactive) | 83.9% | 83.5% | -6.89% (inactive) | 4.91% (inactive)
4 | CCOC(=O)c1cnc(-n2nc(C)cc2C)nc1N1CC(C)OC(C)C1 (centres undefined) | 127% (inactive) | 105% (inactive) | 86.1% (inactive) | 9.65% (inactive) | 76.4% | 86.1% | -3.47% (inactive) | 0.73% (inactive)
5 | COCCN(Cc1cc2cccc(C)c2[nH]c1=O)C(=O)c1ccccc1 | 95% (inactive) | 118% (inactive) | 102% (inactive) | 7.6% (inactive) | 94.1% | 102% | -0.95% (inactive) | 1.09% (inactive)
6 | Fc1cccc(NCc2cn3ccccc3n2)c1 | 81% (inactive) | 105% (inactive) | 87.6% (inactive) | -1.66% (inactive) | 89.2% | 87.6% | -5% (inactive) | 21.4% (inactive)
7 | Cc1cc(O)c(NC(=O)c2ccc(Br)o2)cc1C | 98% (inactive) | 71% (inactive) | 73.2% (inactive) | -15% (inactive) | 88.2% | 73.2% | -6.08% (inactive) | 1.5% (inactive)
8 | C1CNCCNCCNCCN1 | 101% (inactive) | 113% (inactive) | 95.7% (inactive) | 0.16% (inactive) | 95.5% | 95.7% | -0.26% (inactive) | 2.83% (inactive)
9 | Cc1ccc2nc(NC(=O)C3CCCN(S(=O)(=O)c4cccc5nonc45)C3)sc2c1 (centres undefined) | 97.5% (inactive) | 71.6% (inactive) | 76% (inactive) | -14.8% (inactive) | 90.8% | 76% | -4.34% (inactive) | 1.17% (inactive)
10 | O=C(Nc1ccon1)c1cccc(S(=O)(=O)N2CCCC2)c1 | 96% (inactive) | 99.5% (inactive) | 87.8% (inactive) | -10.9% (inactive) | 98.8% | 87.8% | -2.53% (inactive) | -0.55% (inactive)
11 | O=C1CCCN1Cc1ncnn1-c1ccccc1 | 89% (inactive) | 108% (inactive) | 112% (inactive) | 14.7% (inactive) | 97.1% | 112% | 0.27% (inactive) | -6.55% (inactive)
12 | COCCCNC(=O)CCn1c(=O)c2ccccc2n(CC(=O)Nc2ccc(C)cc2C)c1=O | 101% (inactive) | 106% (inactive) | 87.1% (inactive) | 7.22% (inactive) | 79.9% | 87.1% | 1.3% (inactive) | -5.41% (inactive)
13 | Cc1ccc2[nH]c(=O)c(-c3noc(-c4ccncc4)n3)cc2c1 | 104% (inactive) | 113% (inactive) | 98.7% (inactive) | 4.67% (inactive) | 94% | 98.7% | -8.11% (inactive) | 6.18% (inactive)
14 | CCN(CC)CCn1c(OC)cc(=O)[nH]c1=O | 93% (inactive) | 104% (inactive) | 101% (inactive) | 0.635% (inactive) | 99.9% | 101% | -10% (inactive) | -0.97% (inactive)
15 | COc1ccc2cc3cc(C(=O)NCC4CCCO4)oc3nc2c1 (centres undefined) | 128% (inactive) | 84.8% (inactive) | 88.1% (inactive) | 4.77% (inactive) | 83.4% | 88.1% | 1.69% (inactive) | 3.44% (inactive)
16 | c1cnc(NCCNc2ncccn2)nc1 | 98% (inactive) | 112% (inactive) | 99.8% (inactive) | 10.7% (inactive) | 89% | 99.8% | -8.4% (inactive) | -3.82% (inactive)
17 | CCCn1c(SCC(=O)NC(=O)NCc2ccco2)n[nH]c1=O | 101% (inactive) | 90.4% (inactive) | 96.6% (inactive) | 1.45% (inactive) | 95.1% | 96.6% | -2.8% (inactive) | -3.64% (inactive)
18 | Cc1cccc(C)c1NC(=O)COC(=O)c1nonc1N | 79% (inactive) | 108% (inactive) | 98.9% (inactive) | 4.63% (inactive) | 94.3% | 98.9% | -4.13% (inactive) | -7.09% (inactive)
